About 130 (0.21%) of roughly 62,000 compounds were called active. For the sample, actives were picked, then their nearest neighbours and some compounds at random. A number with no mark means an inactive call.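 Rule for the calls: active = inhibition above the mean of all tested compounds plus 3 SD (cut at about 40% in these data); inactive = the rest.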

Experimental findings from PubChem BioAssay AID465 (The Scripps Research Institute Molecular Screening Center, 2006) are described below.

The nature of the assay: lowered NF-kB luciferase signal in HEK293 cells – cell-based, HEK-293 luciferase reporter, PMA/ionomycin, luminescence, antigen receptor NF-kB inhibitor project, primary screen (AID 465).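 Note: 0% = stimulated DMSO wells and 100% = 10 µM reference inhibitor 5653914.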 The following applies: HEK-293 NF-kB luciferase reporter, at 3 µM, stronger effect = higher value. A digest of the protocol:
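Material: HEK-293 cells with stable firefly luciferase reporter driven by four HIV NF-kB elements / Also added: PMA plus ionomycin mix as NF-kB-activating stimulus / Compound dosing: 3 µM once, 0.30% DMSO / Times: 1 h pretreatment, 16 h stimulation, 37 °C / Signal: luminescence / Evaluation: per-plate % inhibition versus controls / Benchmarks: DMSO and 10 µM reference inhibitor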
As for `O=S(N1CCCCCC1)C12CC3CC(CC(C3)C1)C2` (stereo not drawn), the inhibition is 19.1%. For `CCOC(=O)CNC(=O)c1nn(-c2cccc(OC)c2)c(=O)c2ccccc12`, the inhibition was 5.1%.

Consider `COc1cccc(N(CC(=O)Nc2cccc(F)c2)S(C)(=O)=O)c1`, for which the inhibition was 22.4%. Then `COC(=O)[C@H](C(C)C)n1c(C)c(C(C)=O)c(C(C)=O)c1C`, with -9.6%. The figure for `CCC(c1nnnn1C1CCCC1)N(Cc1cccs1)Cc1cc2cccc(C)c2[nH]c1=O` (stereo not drawn) is 1.1%; for `CCC(C)(C)n1nnnc1C(c1ccccc1OC)N1CCSCC1` (stereo not drawn) it is 9.6%. Then `Cc1cc(=O)n2c3c(cccc13)CCC2`, with 7.5%; and `Cc1[nH]c2ccc(S(N)(=O)=O)cc2c1C`, with 14.3%. For the molecule `C/C(=C\C(=O)c1cccnc1)Nc1ccc(C)c(C)c1`, the inhibition is -5%. For the molecule `CCOC(=O)N1CCC(NC(=O)Cn2cc3c(n2)CCCCC3)CC1`, the inhibition is 17.8%. The figure for `O=S(=O)(NCc1cccnc1)c1ccc(Br)s1` is 10.6%; for `O=C(NCc1ccco1)c1cc2sccc2n1Cc1ccc(F)cc1` it is 19.8%. With `CC(Sc1nncs1)C(=O)NCc1ccc2c(c1)OCO2` (stereo not drawn), the inhibition is -5.2%.

As to `C(=C\c1ccccc1)/CSc1nnc(-c2cccnc2)n1Cc1ccco1`, the inhibition was 11.5%. The figure for `CCOC(=O)Cc1csc(NC(=O)CN(C)S(=O)(=O)c2ccc3c(c2)CCC(=O)N3)n1` is 0.2%; for `COc1ccc(N=Cc2c(O)[nH]c3ccccc23)cc1OC` it is -16.7%; for `O=C(Cc1cccs1)N1CCCC(c2nc(-c3ccc(S(=O)(=O)N4CCCC4)cc3)no2)C1` (stereo not drawn) it is 6.1%. In the case of `CCCCCN(C(=O)NC(=O)Nc1ccccc1OC)S(C)(=O)=O`, the inhibition is 7.9%.

Consider `N#CCCn1cnc2ccccc21`, for which the inhibition is 13.5%. For the molecule `CCCCC(=O)Nc1cc(C)c2c(=O)oc3ccccc3c2n1`, the inhibition is 2.7%. The figure for `Cc1noc(/C=C/N(C)C)c1S(=O)(=O)N1CCCC(C(=O)NCc2ccco2)C1` (stereo not drawn) is 5%; for `O=P(O)(CN1CCCCC1)CN1CCCCC1` it is 4.4%. In the case of `Cn1c(=O)n(C)c2cc(C(=O)Nc3ccc4c(c3)OCO4)ccc21`, the inhibition was 40.7% (active). Then `CCCCc1nc2c(=O)[nH]c3ccccc3c2o1`, with 7.6%; and `CCCOC(=O)Cc1c(O)c2ccccc2[nH]c1=O`, with 6.5%. Turning to `Cc1cc(C)c(S(=O)(=O)NCCCN2CCOCC2)cc1Br`, the inhibition was 11.3%. The figure for `Cn1nnnc1SCC(=O)N1CCN(Cc2ccccc2)CC1` is 10.7%. Consider `Cc1ccsc1C(=O)OCC(=O)c1cc2ccccc2o1`, for which the inhibition was 3.8%. Then `Cc1ccc2nc(S(=O)(=O)O)[nH]c2c1`, with 13.2%.

As to `O=C(Nc1cnccn1)c1cccnc1`, the inhibition is 14.9%.

Turning to `CCOC(=O)CSc1nncc2ccc(OC)c(OC)c12`, the inhibition is 2%. Then `CCOc1ccc(OCC)c(NC(=O)C2CCN(S(=O)(=O)c3c(C)noc3C)CC2)c1`, with 15.5%. Take `Cc1cccc(NC(=O)C2CCCN2S(=O)(=O)c2ccc(F)cc2)c1C` (stereo not drawn): the inhibition is 19.8%. The figure for `CNC(=O)CN1C(=O)c2ccccc2S1(=O)=O` is 16.9%; for `CNC(=O)c1nnn(-c2ccccc2)c1C(=O)NC` it is 14%; for `O=c1cccc(-c2ccc(Br)cc2)o1` it is 10.6%. Then `CC(=O)Nc1ccc(S(=O)(=O)N2CCCC2C(=O)O)cc1` (stereo not drawn), with 6.9%; and `Cc1cccc(NC(=O)c2ccc3ccccc3n2)n1`, with -33.4%; and `O=C(c1ccco1)N1CCN(C(=O)c2ccc(COc3ccc(F)cc3)o2)CC1`, with 7%. The figure for `O=C(CN1C(=O)c2ccccc2S1(=O)=O)N1CCc2ccccc21` is 59% (active); for `CCCC(=O)Nc1nnc(CC(=O)OCC)s1` it is 9.9%.

For `CCOC(=O)c1cccc(NC(=O)C2CCCN(S(=O)(=O)c3cnc[nH]3)C2)c1` (stereo not drawn), the inhibition was 11.6%.

As for `CC1CCCCC1NC(=O)CCS(=O)(=O)c1cccc2nonc12` (stereo not drawn), the inhibition is 10.9%. As for `O=C1NC(c2cc3c(cc2Cl)OCO3)Oc2ccccc21` (stereo not drawn), the inhibition was 6.8%. The figure for `Cc1cc(C)cc(OCc2nnc(SCC(=O)OC3CCCCC3)o2)c1` is 17.6%; for `CC(=O)Nc1cc(C(=O)O)ccc1S(=O)(=O)c1ccc(Cl)cc1` it is 15%; for `COc1cccc(NS(=O)(=O)c2ccc3[nH]cc(C(=O)NCCCOC(C)C)c(=O)c3c2)c1` it is 9%. As for `CCOC(=O)c1c(C)[nH]c(C(=O)NCc2ccccc2OC)c1C`, the inhibition is -10.8%. Turning to `O=C(NCCCN1CCN(C2CCCCC2)CC1)Nc1ccccc1C(F)(F)F`, the inhibition is 7.8%.

Take `COC(=O)c1ccccc1NC(=O)c1ccccc1NS(C)(=O)=O`: the inhibition is 14.9%.

Take `O=C(CCC(=O)N1CCN(S(=O)(=O)c2ccccc2)CC1)NC1CCCc2ccccc21` (stereo not drawn): the inhibition was 15.4%. Then `O=C(CSC1=NCCS1)Nc1nc(-c2ccccc2)cs1`, with -2.2%; and `O=C(c1cccc(C(=O)N2CCc3ccccc32)n1)N1CCc2ccccc21`, with 1.5%; and `CC(C)C(=O)N1CCN(CCN=CC2=C(O)CC(c3ccco3)CC2=O)CC1` (stereo not drawn), with 9.5%.

Take `CCN1C(=O)C(C(=O)NC(C)c2ccccc2)C2CC1(C)Oc1ccccc12` (stereo not drawn): the inhibition is 14.7%. In the case of `O=C(c1ccc2c(c1)OCCO2)C1CCN(S(=O)(=O)c2cccc(F)c2)CC1`, the inhibition was 6.7%.

In the case of `Cc1ccnc(N2CCN(C(=O)CSc3nc4ccccc4nc3N3CCCCC3)CC2)c1`, the inhibition was 5.5%. `CCOc1ccc(OCC)c(NC(=O)C(NS(=O)(=O)c2ccc3c(c2)oc(=O)n3C)C(C)C)c1` (stereo not drawn): the inhibition was 12.5%. Then `CNC(=O)CSc1nnc(CCc2ccccc2)n1-c1ccccc1`, with 11.6%; and `CCOC(=O)N1CCN(S(=O)(=O)c2ccc(C(=O)Nc3ccc(F)cc3F)cc2)CC1`, with 17.4%. Then `COc1ccc(C(=O)Nc2ccc3c(c2)OCO3)cc1OC`, with -6.2%; and `COCCNC(=O)CN(C(=O)CCC(=O)Nc1cc(C)on1)c1ccc(C)cc1C`, with 1.1%; and `C=CCNC(=O)c1cc(-c2ccccc2O)on1`, with -6.4%.

Regarding `C=CCc1cccc2cc(C(=O)N3CCN(C(=O)OCC)CC3)c(=O)oc12`, the inhibition was -6.7%. Take `CCCCN=C(N)/C(C(=O)OCC)=C(\O)c1ccc(OC)cc1`: the inhibition is 7.4%. The figure for `CC(=O)OC(C(=O)NCCc1ccccc1)c1cccnc1` (stereo not drawn) is 15.3%.

As for `Cc1cccc2cc(CN(Cc3cccs3)C(c3nnnn3C3CCCC3)C(C)C)c(=O)[nH]c12` (stereo not drawn), the inhibition is 42% (active). Then `CC(C)(C)NC(=O)Cn1nnc(-c2ccccc2Cl)n1`, with -10.7%. Then `Cc1ccc(C)c(S(=O)(=O)N2CC(=O)Nc3ccccc32)c1`, with 13.2%. Consider `CCOC(=O)N1CCN(C(=O)CN(c2ccc(C)c(C)c2)S(=O)(=O)c2ccccc2)CC1`, for which the inhibition is 10.2%. Turning to `CC1CCCN(Cc2nc3c(c(=O)n(C)c(=O)n3C)n2Cc2cccc3ccccc23)C1` (stereo not drawn), the inhibition was 30.3%.

With `Cc1ccccc1CSCC(=O)NC(=O)NC(C)(C)C`, the inhibition was -1.2%.

On to `CC(=O)Nc1ccc(NS(=O)(=O)c2cc(C)sc2C)cc1`, for which the inhibition is 11.3%.

`Cc1cc(=O)oc(C)c1C(=O)NCc1ccc(F)cc1`: the inhibition was 4.5%. Consider `CCCCOc1ccc(-c2ncc(C(=O)OCC)c(N)n2)cc1`, for which the inhibition is 5.2%. For the molecule `O=C(NCc1ccco1)C1CCCN(S(=O)(=O)c2cccc3nonc23)C1` (stereo not drawn), the inhibition is 0.7%. In the case of `CCC(=O)Nc1ccccc1C(=O)N1CCN(Cc2ccccc2)CC1`, the inhibition is 9.5%.

As to `O=C(O)c1cccc2c1C(=O)N(C1CCCCC1)C2`, the inhibition was 8.4%. As to `Nc1ccc(-n2nncc2-c2ccco2)cc1`, the inhibition is 4%.

On to `Cc1ccc(OS(=O)Nc2cccc3nccnc23)cc1` (stereo not drawn), for which the inhibition was 8.8%. The figure for `Oc1c(C(c2cccs2)N2CCN(c3ccc(F)cc3)CC2)sc2ncnn12` (stereo not drawn) is -1%; for `O=C(NCCN1CCOCC1)[C@H](Cc1ccccc1)N1C(=O)c2ccccc2C1=O` it is 3.6%. Turning to `Cc1ccc(C)n1-c1ccncc1`, the inhibition was 4.5%.

For `COc1cc(OC)cc(C(=O)Nc2ncc3c(n2)CC(C)(C)CC3=O)c1`, the inhibition is 18.8%.

Consider `COc1ccc(C)cc1NC(=O)c1[nH]c(C)c(C(C)=O)c1C`, for which the inhibition was 8.7%. For `COC(=O)NC1(C(F)(F)F)NC(=O)N(C2CCCCC2)C1=O` (stereo not drawn), the inhibition was 9.8%. Then `CCNC(=O)CCc1nc(-c2ccc(C(C)(C)C)cc2)no1`, with 79.1% (active); and `CCCN1C2=C(C(=O)CCC2)C(c2ccc(O)c(Br)c2)C2=C1CCCC2=O`, with -2.4%; and `COc1ccc(-c2nnc(SC(=O)N3c4ccccc4Sc4ccccc43)o2)cc1`, with 9.5%. For `O=C(NC(=O)c1ccc(Cl)c(Cl)c1)OC1CCS(=O)(=O)C1` (stereo not drawn), the inhibition was 21.6%.

Take `CC1=CC(C)(C)N(C(=O)CSc2nccn2C)c2cc(C)ccc21`: the inhibition was 0%. Consider `COc1ccc(-c2nnn(CC(=O)N(CCO)C(C(=O)NC3CCCC3)c3ccc(F)cc3)n2)cc1` (stereo not drawn), for which the inhibition is 24%. The figure for `COc1ccccc1NC(=O)CN1CCN(S(=O)(=O)c2ccc(Br)cc2)CC1` is 4.2%. As for `Cn1c(NC(=O)c2ccc3c(c2)OCO3)cc(=O)n(C)c1=O`, the inhibition is -1.2%. As to `O=C(CCn1c(=O)oc2ccccc21)Nc1ccon1`, the inhibition is 6.5%. Take `O=C(Nc1c(C(=O)N2CCCCC2)cnn1-c1ccccc1)c1ccco1`: the inhibition is -3.8%. Regarding `Cc1ccc(-c2noc(CCC(=O)Nc3ccccc3N3CCN(C)CC3)n2)cc1`, the inhibition is -2%.

Consider `Cc1ccnc(N2CCC(C(=O)NC3CCCCCC3)CC2)n1`, for which the inhibition is 11.5%.

The inhibition is the drop in the measured response relative to a control, in per cent.
